Here are results for 16 compounds from ChEMBL document CHEMBL1828499, “Design and synthesis of inhibitors of noroviruses by scaffold hopping” (Bioorg Med Chem, 2011).

Data set [1] deals with Norovirus. As to the kind of experiment: Antiviral activity against Norovirus infected in human HG23 cells assessed as inhibition of viral replication after 24 hrs by qRT-PCR. The class given is functional. The settings on record: HG23, 24 h, read-out: ED50 (the source's name). The gist of the method: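 HG23 cells (harbouring NV replicon), one day old and 80–90% confluent, exposed to each compound over 0 (mock-DMSO) to 20 μM. NV genome levels measured by qRT-PCR; ED50 for genome level taken at 24 hr post-treatment.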

Data set [2] is described as follows: Cytotoxicity against human HG23 cells after 48 hrs. The class given is cell-based. The settings on record: read-out: TD50. In outline: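 HG23 cells (Norwalk virus replicon-harboring) exposed to each compound at 0 (mock-DMSO) to 320 μM for 48 hr; viability read with a cell cytotoxicity assay kit; median toxic dose (TD50) calculated.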

Where only a bound is given, the exact number is not on record here.

For the compound `O=S1(=O)NCCCN1Cc1cccc(Oc2ccccc2)c1`, in data set [1], the EC50 is above 20 µM.

As for `O=C1NCCCN1Cc1cccc(Oc2ccccc2)c1`, in data set [1], the EC50 is above 20 µM.

`c1ccc(Oc2cccc(Cn3ccnn3)c2)cc1`: the CC50 at 48 h in data set [2] amounted to 100 µM. The EC50 in data set [1] came out at 10 µM.

Regarding `O=C1CN(Cc2cccc(Oc3ccccc3)c2)S(=O)(=O)N1`, the EC50 in data set [1] is above 20 µM.

With `C[Si](C)(C)c1cn(Cc2cccc(Oc3ccccc3)c2)nn1`, the CC50 at 48 h in data set [2] is 30 µM. Besides, the EC50 in data set [1] was found to be 7 µM.

Consider `O=C1NCCN1Cc1cccc(Oc2ccccc2)c1`, for which the CC50 at 48 h in data set [2] is 95 µM. The EC50 in data set [1] was determined as 8 µM.

As to `c1ccc(Oc2cccc(Cn3ccnc3)c2)cc1`, the CC50 at 48 h in data set [2] came out at 35 µM. For the same compound, the EC50 in data set [1] came out at 8 µM.

As for `CC(C)(C)OC(=O)CN1CCN(Cc2cccc(Oc3ccccc3)c2)C1=O`, the CC50 at 48 h in data set [2] was found to be 55 µM. For the same compound, the EC50 in data set [1] was 12 µM.

Take `c1ccc(Oc2cccc(Cc3nn[nH]n3)c2)cc1`: the EC50 in data set [1] is above 20 µM.

As to `O=C1N(CCN2CCOCC2)CCN1Cc1cccc(Oc2ccccc2)c1`, the CC50 at 48 h in data set [2] is 120 µM. In addition, the EC50 in data set [1] came out at 16 µM.

For `CCCCc1cn(Cc2cccc(Oc3ccccc3)c2)nn1`, the CC50 at 48 h in data set [2] came out at 40 µM. Also, the EC50 in data set [1] came to 6 µM.

With `CC(C)(O)c1cn(Cc2cccc(Oc3ccccc3)c2)nn1`, the EC50 in data set [1] is above 20 µM.

As to `O=C1N(CCN2CCN(CCN3CCN(Cc4cccc(Oc5ccccc5)c4)C3=O)CC2)CCN1Cc1cccc(Oc2ccccc2)c1`, the CC50 at 48 h in data set [2] was found to be 2.5 µM. Besides, in data set [1], the EC50 is 0.5 µM.

Consider `O=C(O)CCCc1cn(Cc2cccc(Oc3ccccc3)c2)nn1`, for which, in data set [1], the EC50 is above 20 µM.

For `Cn1nnc(Cc2cccc(Oc3ccccc3)c2)n1`, the EC50 in data set [1] was above 20 µM.

For the compound `O=C(O)CN1CCN(Cc2cccc(Oc3ccccc3)c2)C1=O`, the EC50 in data set [1] was above 20 µM.
